What was measured:
[1] = test system: Akt protein in MDA-MB-231 cells; assay: Akt concentration in cell lysates; assay type: cell-based, human; settings: 20 µM, 24 h, control 8.22 U/mL
Procedure, shortened: (§1)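 MDA-MB-231 cells were grown in DMEM with 10% FBS and 1% penicillin/streptomycin at 37 °C, 5% CO2. They were reseeded in phenol-red-free DMEM with 10% CPSR1, used near 80% confluence and exposed to 20 µM for 24 h; untreated cells were the control. Cells were trypsinised, washed thrice in cold PBS, spun at 1000× g for 5 min at 4 °C, and 1.5 × 10^6 cells were lysed. Supernatants were frozen at −70 °C. Target protein was measured by antibody-precoated high-sensitivity kit. Three independent experiments in duplicate; one-way ANOVA with Tukey test.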

[2] = test system: p53 tumour suppressor in MDA-MB-231 cells; assay: p53 concentration in cell lysates; assay type: cell-based, human; settings: 20 µM, 24 h
Procedure, shortened: as §1

[3] = test system: proapoptotic Bax in MDA-MB-231 cells; assay: Bax concentration in cell lysates; assay type: cell-based, human; settings: 20 µM, 24 h
Procedure, shortened: as §1

MCF-7 = settings: read-out: activity against MCF-7 breast cancer cells in vitro; cited from earlier work

SMILES | concentration of Akt [1] | change of p53 level vs control [2] | concentration of Bax [3] | IC50 (MCF-7)
C[C@H]1[C@H](C)CC[C@]2(C(=O)O)CC[C@]3(C)C(=CC[C@@H]4[C@@]5(C)CC[C@H](O)C(C)(C)[C@@H]5CC[C@]43C)[C@H]12 [Ursolic acid 1, Ursolic acid] | 4.49 U/mL | increased the p53 concentration, but the values were statistically insignificant | 760 pg/mL | 
CC(=O)OC1CCC2(C)C(CCC3(C)C2CC=C2C4CC(C)(C)CCC4(C(=O)n4ccc(=O)[nH]c4=O)CCC23C)C1(C)C (stereo not drawn) [1-[(3β)-3-(acetyloxy)-28-oxoolean-12-en-28-yl]-2,4(1 H,3 H)-pyrimidinedione] |  |  |  | < 100 nM
